# From ChEMBL document CHEMBL1126083, “Novel functional M1 selective muscarinic agonists. Synthesis and structure-activity relationships of 3-(1,2,5-thiadiazolyl)-1,2,5,6-tetrahydro-1-methylpyridines ” (J Med Chem, 1992)
# Legend:
# Cavia porcellus [1] = species: Cavia porcellus; assay: In vitro inhibition of maximum force of contraction in guinea pig atria.; type: functional
# Cavia porcellus [2] = species: Cavia porcellus; assay: In vitro inhibition of force of contraction in guinea pig atria.; type: functional
# [3] = biological target: T1, Muscarinic acetylcholine receptor M1 (Rattus norvegicus, UniProt P08482); assay: In vitro binding affinity against muscarinic acetylcholine receptor M1 from rat hippocampus, using [3H]pirenzepine (Pz) as radioligand; type: tissue-based
# T1 sequence (P08482 whole entry): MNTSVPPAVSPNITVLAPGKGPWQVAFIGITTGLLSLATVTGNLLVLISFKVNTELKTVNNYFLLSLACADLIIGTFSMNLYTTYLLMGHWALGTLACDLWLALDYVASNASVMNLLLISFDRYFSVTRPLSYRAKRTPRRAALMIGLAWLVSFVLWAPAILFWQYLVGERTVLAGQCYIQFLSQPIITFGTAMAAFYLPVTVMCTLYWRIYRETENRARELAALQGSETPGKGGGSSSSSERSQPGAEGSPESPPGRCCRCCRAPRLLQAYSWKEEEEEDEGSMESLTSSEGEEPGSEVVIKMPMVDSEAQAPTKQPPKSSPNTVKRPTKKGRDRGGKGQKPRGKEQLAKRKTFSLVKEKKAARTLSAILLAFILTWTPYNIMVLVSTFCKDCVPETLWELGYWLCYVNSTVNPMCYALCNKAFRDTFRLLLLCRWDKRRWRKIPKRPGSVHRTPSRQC
# Oryctolagus cuniculus [4] = species: Oryctolagus cuniculus; assay: In vitro inhibition of maximum twitch height in electrically stimulated rabbit vas deferens.; type: functional
# Method in brief: (§1)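 Vasa deferentia taken from rabbits under pentobarbital (60 mg/kg i.v.), held at 0.75 g tension and equilibrated ≥30 min. Field-stimulated at 0.5 ms, 40 V, 0.05 Hz. Cumulative concentration–effect curves run on prostatic and epididymal tissues, 3–5 preparations per concentration.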
# Oryctolagus cuniculus [5] = species: Oryctolagus cuniculus; assay: In vitro inhibition of twitch height in electrically stimulated rabbit vas deferens; type: functional; method in brief: as §1
# [6] = biological target: T1, Muscarinic acetylcholine receptor M1; assay: In vitro binding affinity against muscarinic acetylcholine receptor M1 from rat cerebral cortex, using [3H]oxotremorine-M (Oxo-M) as radioligand
# [7] = biological target: T1, Muscarinic acetylcholine receptor M1; assay: In vitro binding affinity against Muscarinic acetylcholine receptor M1 from rat hippocampus, using [3H]oxotremorine-M (Oxo-M) as radioligand.; type: tissue-based; details: in the assay text read “cerebral cortex” for “hippocampus”
# Method in brief: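 Rat cortex (fresh, male Wistar) homogenized in 20 mM Hepes pH 7.4, spun 15 min at 4000g, and washed three times. Homogenate incubated with [3H]Oxo-M (1.0 nM final) for 30 min at 25 °C. […] Filtered and counted by scintillation. IC50 from at least four concentrations in triplicate, fitted by the Hill equation.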
# [8] = biological target: T1, Muscarinic acetylcholine receptor M1; assay: In vitro binding affinity against Muscarinic acetylcholine receptor M1 from rat hippocampus, using [3H]pirenzepine (Pz) as radioligand.; type: tissue-based
SMILES,Inhibition (Cavia porcellus [1]) [%],IC30 (Cavia porcellus [2]) [nM],IC50 [3] [nM],Inhibition (Oryctolagus cuniculus [4]) [%],IC50 (Oryctolagus cuniculus [5]) [nM],IC50 [6] [nM],IC50 [7] [nM],IC50 [8] [nM]
CCCCC(C)Oc1nsnc1C1=CCCN(C)C1.O=C(O)/C=C/C(=O)O (centres undefined),15,> 25000,6.9,79,7,7,,
CCCCSc1nsnc1C1=CCCN(C)C1.O=C(O)C(=O)O,45,100,1.3,83,0.003,1.7,,
CN1CCC=C(c2nsnc2Cl)C1,67,29400,,,,,,
CCCCCCCc1nsnc1C1=CCCN(C)C1.O=C(O)C(=O)O,78,5400,,,,,,
CCCCCCNc1nsnc1C1=CCCN(C)C1,84,13000,105,65,3000,60,,
CCCCCSc1nsnc1C1=CCCN(C)C1.O=C(O)C(=O)O,33,5400,,,,,,
CSc1nsnc1C1=CCCN(C)C1.O=C(O)C(=O)O,100,300,43,70,3,2.3,,
CCC(C)CCOc1nsnc1C1=CCCN(C)C1.O=C(O)/C=C/C(=O)O (centres undefined),0,> 75000,8.4,65,47,10,,
CCCSc1nsnc1C1=CCCN(C)C1.O=C(O)C(=O)O,100,50,4,42,,0.9,,
CCCOc1nsnc1C1=CCCN(C)C1.O=C(O)C(=O)O,100,90,18,25,,1.6,,
CCCCCCSc1nsnc1C1=CCCN(C)C1.O=C(O)C(=O)O,56,9700,,92,0.001,,6.5,5
CCCCOc1nsnc1C1=CCCN(C)C1.O=C(O)C(=O)O,71,200,,,,,,
CCOc1nsnc1C1=CCCN(C)C1.O=C(O)C(=O)O,0,> 75000,48,43,,5.7,,
CCCCCCCCOc1nsnc1C1=CCCN(C)C1.O=C(O)C(=O)O,0,> 75000,40,0,,30,,
CCCC(C)COc1nsnc1C1=CCCN(C)C1.O=C(O)/C=C/C(=O)O (centres undefined),0,> 75000,9,32,,13,,
COc1nsnc1C1=CCCN(C)C1.O=C(O)C(=O)O,50,1100,148,47,364,22,,
CCCCCCOc1nsnc1C1=CCCN(C)C1.O=C(O)C(=O)O,20,> 27000,,,,,,

SMILES,Inhibition (Cavia porcellus [1]) [%],IC30 (Cavia porcellus [2]) [nM],IC50 [3] [nM],Inhibition (Oryctolagus cuniculus [4]) [%],IC50 (Oryctolagus cuniculus [5]) [nM],IC50 [6] [nM],IC50 [7] [nM],IC50 [8] [nM]
CCCCCCCSc1nsnc1C1=CCCN(C)C1.O=C(O)C(=O)O,40,7500,12,63,108,3,,
CCCCCCCCc1nsnc1C1=CCCN(C)C1.O=C(O)C(=O)O,14,> 75000,,26,,,428,56
CCCc1nsnc1C1=CCCN(C)C1.O=C(O)C(=O)O,7,> 75000,,13,,,80,84
CCCCCCCCSc1nsnc1C1=CCCN(C)C1.O=C(O)C(=O)O,5,> 72000,,42,,,140,49
CCCCCc1nsnc1C1=CCCN(C)C1.O=C(O)C(=O)O,12,,,40,,,146,170
C[N+](C)(C)CC#CCOC(=O)Nc1cccc(Cl)c1.[Cl-],0,> 100000,955,91,659,355,,
CN1CCC=C(c2cnsn2)C1,100,10,145,59,26,2,,
CCSc1nsnc1C1=CCCN(C)C1.O=C(O)C(=O)O,100,70,18,71,22,1.9,,
CCCCCCOc1nonc1C1=CCCN(C)C1,0,> 70000,277,47,10000,84,,
CCCCCOc1nsnc1C1=CCCN(C)C1.O=C(O)C(=O)O,43,2800,,,,,,
CCCCCCS(=O)(=O)c1nsnc1C1=CCCN(C)C1,76,5500,62,73,43,29,,
CCCCOc1nonc1C1=CCCN(C)C1,0,> 70000,345,12,,24,,
CC(C)CCCOc1nsnc1C1=CCCN(C)C1.O=C(O)/C=C\C(=O)O,73,7300,9.7,86,0.006,8,,
CCCCCCCOc1nsnc1C1=CCCN(C)C1.O=C(O)C(=O)O,100,3900,,,,,,
CCCCCC[S+]([O-])c1nsnc1C1=CCCN(C)C1 (centres undefined),45,25000,860,80,48,109,,
COC(=O)C1=CCCN(C)C1 [ARECOLINE],100,600,,,,,,
C[N+](C)(C)CCOC(N)=O.[Cl-] [CARBACHOL],100,500,,77,460,,,
